# Measurements of several laboratories.
Structure (SMILES),cell line,test,setting,endpoint,result
NCCC(=O)Nc1ccccc1/N=c1\cc(-c2ccc3nc(N)oc3c2)oc2cc(O)ccc12,MOLM-13,"cell growth or viability, CCK-8",1 µM,inhibition,3.71%
N#CSCc1cc(=O)oc2cc(O)ccc12,SW1573,"cell growth or viability, SRB",,GI50,5.5 µM
NCCC(=O)Nc1ccccc1/N=c1\cc(-c2ccc3c(c2)OCO3)oc2ccccc12,MOLM-13,"cell growth or viability, CCK-8",1 µM,inhibition,2.07%
CNC(=O)c1cc(Oc2ccc(NC(=O)Nc3ccc(Cl)c(C(F)(F)F)c3)cc2)ccn1,Bel-7402,"cell growth or viability, MTT",48 h,IC50,5.06 µM
O=C(Nc1ccccc1/N=c1\cc(-c2ccc3c(c2)OCO3)oc2ccccc12)N1CCNCC1,MOLM-13,"cell growth or viability, CCK-8",1 µM,inhibition,1.47%
CC(C)C[C@H](NC(=O)[C@H](Cc1ccccc1)NC(=O)c1cnccn1)B(O)O,CHP-212,"cell growth or viability, SRB",41.15 nM,viability,90.7%
CNCc1ccc(-c2cc(-c3nc(-c4ccc(S(=O)(=O)C(C)C)cc4)cnc3N)on2)cc1,CT26,"cell growth or viability, ATP luminescence",24 h,IC50,3.05 µM
CCCCCCCCCCCCCCCCCCOc1cccc(CC(=O)OCC[N+](CC)(CC)CC)c1,NCI-H23,"cell growth or viability, SRB",10 µM,inhibition,64.3%
CC(=O)O[C@H]1C(=O)[C@@]2(C)[C@H]([C@H](OC(=O)c3ccccc3)[C@]3(O)C[C@H](OC(=O)[C@H](O)[C@@H](NC(=O)c4ccccc4)c4ccccc4)C(C)=C1C3(C)C)[C@]1(OC(C)=O)CO[C@@H]1C[C@@H]2O,CHP-212,"cell growth or viability, SRB",0.1235 µM,viability,21.3%
C=C(C)[C@@H]1CC[C@]2(C)CC[C@]3(C)[C@H](CC[C@@H]4[C@@]5(C)CC[C@H](O)C(C)(C)[C@@H]5CC[C@]43C)[C@@H]12,SIM-A9,"NO release, inhibitor, Griess","106.7 µM, LPS-stimulated",inhibition,1.81%
COc1ncnc(C2CC2)c1-c1ncc2cnn(Cc3ccc(-c4nc(C(F)(F)F)cn4C(C)C)cc3)c2n1,CHP-212,"cell growth or viability, SRB",12.5 µM,viability,85.3%
NCCC(=O)Nc1ccccc1/N=c1\cc(-c2ccc3nc(N)oc3c2)oc2ccccc12,MOLM-13,"cell growth or viability, CCK-8",1 µM,inhibition,60.4%
COC(=O)[C@H]1[C@@H](O)[C@@]2(O)c3c(OC)cc(O[C@@H]4O[C@@H]([C@H](O)CO)CO[C@H]4OC)cc3O[C@@]2(c2ccc(OC)cc2)[C@@H]1c1ccccc1,C6661,"cell growth or viability, MTS",48 h,IC50,0.007 µM
CCCCCCCCCCCCCCCCCCOc1ccc(CC(=O)OCC[N+]2(C)CCCCC2)cc1,NCI-H23,"cell growth or viability, SRB",10 µM,inhibition,13.3%
C(=N\Nc1cc(N/N=C/c2ccc3ccccc3n2)nc(-c2ccccc2)n1)/c1ccc2ccccc2n1,Bel-7402,"cell growth or viability, MTT",48 h,IC50,10.2 µM
O=C(C[C@@H](C(F)F)n1ccc(F)n1)N1CCC(O)(Cn2cnc3c(cnn3-c3ccc(F)cc3)c2=O)CC1,CHP-212,"cell growth or viability, SRB",27.43 nM,viability,72.4%
Nc1nc2ccc(-c3c/c(=N\c4ccccc4NC(=O)C4CCNC4)c4ccccc4o3)cc2o1 (stereo not drawn),MOLM-13,"cell growth or viability, CCK-8",1 µM,inhibition,41.4%
CCCCCCCCCCCCCCCCCCOc1ccc(CC(=O)OCC[N+](C)(C)C)cc1,NCI-H23,"cell growth or viability, SRB",10 µM,inhibition,6.67%
Cc1c(Cl)c(=O)oc2cc(OCCCCSC#N)ccc12,SW1573,"cell growth or viability, SRB",,GI50,5.8 µM
NCC(=O)Nc1ccccc1/N=c1\cc(-c2ccc3c(c2)OCCO3)oc2ccccc12,MOLM-13,"cell growth or viability, CCK-8",1 µM,inhibition,-2.55%
C[C@@H]1COCCN1c1cc(C2([S@](C)(=N)=O)CC2)nc(-c2cc[nH]c3nccc2-3)n1,CT26,"cell growth or viability, ATP luminescence",24 h,IC50,27.6 µM
O=c1[nH]cc(F)c(=O)[nH]1,Bel-7402,"cell growth or viability, MTT",48 h,IC50,15.8 µM
CCCCCCCCCCCCCCCCCCOCC(COP(=O)([O-])OCC[N+](C)(C)C)OC (stereo not drawn),NCI-H23,"cell growth or viability, SRB",10 µM,inhibition,10.9%
COCCC(=O)Nc1ccccc1/N=c1\cc(-c2ccc3nc(N)oc3c2)oc2ccccc12,MOLM-13,"cell growth or viability, CCK-8",1 µM,inhibition,2.66%
COc1cccc2c1C(=O)c1c(O)c3c(c(O)c1C2=O)C[C@@](O)(C(=O)CO)C[C@@H]3O[C@H]1C[C@H](N)[C@H](O)[C@H](C)O1,CHP-212,"cell growth or viability, SRB",41.15 nM,viability,50.8%
CCCCCCCCCCCCCCCCCCOc1ccccc1CC(=O)OCC[N+]1(C)CCOCC1,NCI-H23,"cell growth or viability, SRB",10 µM,inhibition,33.5%
NCCC(=O)Nc1ccc(/N=c2\cc(-c3ccc4c(c3)OCO4)oc3ccccc23)cc1,MOLM-13,"cell growth or viability, CCK-8",1 µM,inhibition,3.6%
CCCCCCCCCCCCCCCCCCOc1ccc(CC(=O)OCC[N+]2(C)CCOCC2)cc1,NCI-H23,"cell growth or viability, SRB",10 µM,inhibition,5.91%
C(=N\Nc1cc(N/N=C/c2ccc3ccccc3n2)ncn1)/c1ccc2ccccc2n1,Bel-7402,"cell growth or viability, MTT",48 h,IC50,34 µM
CCCCCCCCCCCCCCCCCCOc1cccc(CC(=O)OCC[N+]2(C)CCCCC2)c1,NCI-H23,"cell growth or viability, SRB",10 µM,inhibition,16.1%
O=C(N[C@@H](CSCc1ccccc1)C(=O)NO)c1ccccc1,NCI-H1573,"cell growth or viability, MTT",48 h,IC50,11.3 µM
CCCCCCCCCCCCCCCCCCOc1cccc(CC(=O)OCC[N+](C)(C)C)c1,NCI-H23,"cell growth or viability, SRB",10 µM,inhibition,11%
Cc1cc(=O)oc2cc(OCCCCSC#N)ccc12,SW1573,"cell growth or viability, SRB",,GI50,0.63 µM
